According to ChEMBL document CHEMBL5678799 (Biochem J, 2009):
Activity calls are given as the source filed them. No cut-off for these calls is given here.

Columns and labels:
[1] = biological target: AMPK alpha1/beta2/gamma1 (Homo sapiens) (UniProt O43741+P54619+Q13131); assay: Inhibition of recombinant N-terminal His6-tagged human AMPKalpha1 (11 to 559 residues)/AMPKbeta2 (1 to 272 residues)/AMPKgamma1 (1 to 331 residues) expressed in baculovirus infected Sf21 cells assessed as remaining activity at 10 uM using SAMS as substrate incubated for 30 mins in presence of [gamma-33P]ATP by filter binding method relative to control
In short: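 Run robotically for 30 min at 21 °C under linear conditions. Compound at 1 or 10 µM. Percentage activity remaining versus control without compound, triplicate mean ± S.D.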

[2] = Inhibition of recombinant human N-terminal His6-tagged PKBbeta S474D mutant (120 to 481 residues) expressed in baculovirus infected Sf21 cells assessed as remaining activity at 10 uM using crosstide peptide as substrate incubated for 30 mins in presence of [gamma-33P]ATP by filter binding method relative to control; details: condition cancer, 0.5 h
In short: (§1)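 Assays ran 30 min at 21 °C, robotically and in the linear range. Remaining activity is given relative to incubations lacking compound, as the average of triplicate determinations ± S.D.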

[3] = biological target: Serine/threonine-protein kinase BRSK2 (Homo sapiens) (UniProt Q8IWQ3); assay: Inhibition of recombinant human N-terminal His6-tagged BRSK2 (2 to 674 residues) expressed in baculovirus infected Sf21 cells assessed as remaining activity at 1 uM using KKLNRTLSFAEPG as substrate incubated for 30 mins in presence of [gamma-33P]ATP by filter binding method relative to control; in short: as §1
Serine/threonine-protein kinase BRSK2 (Homo sapiens), sequence (Q8IWQ3 whole entry, the tested form may be a part): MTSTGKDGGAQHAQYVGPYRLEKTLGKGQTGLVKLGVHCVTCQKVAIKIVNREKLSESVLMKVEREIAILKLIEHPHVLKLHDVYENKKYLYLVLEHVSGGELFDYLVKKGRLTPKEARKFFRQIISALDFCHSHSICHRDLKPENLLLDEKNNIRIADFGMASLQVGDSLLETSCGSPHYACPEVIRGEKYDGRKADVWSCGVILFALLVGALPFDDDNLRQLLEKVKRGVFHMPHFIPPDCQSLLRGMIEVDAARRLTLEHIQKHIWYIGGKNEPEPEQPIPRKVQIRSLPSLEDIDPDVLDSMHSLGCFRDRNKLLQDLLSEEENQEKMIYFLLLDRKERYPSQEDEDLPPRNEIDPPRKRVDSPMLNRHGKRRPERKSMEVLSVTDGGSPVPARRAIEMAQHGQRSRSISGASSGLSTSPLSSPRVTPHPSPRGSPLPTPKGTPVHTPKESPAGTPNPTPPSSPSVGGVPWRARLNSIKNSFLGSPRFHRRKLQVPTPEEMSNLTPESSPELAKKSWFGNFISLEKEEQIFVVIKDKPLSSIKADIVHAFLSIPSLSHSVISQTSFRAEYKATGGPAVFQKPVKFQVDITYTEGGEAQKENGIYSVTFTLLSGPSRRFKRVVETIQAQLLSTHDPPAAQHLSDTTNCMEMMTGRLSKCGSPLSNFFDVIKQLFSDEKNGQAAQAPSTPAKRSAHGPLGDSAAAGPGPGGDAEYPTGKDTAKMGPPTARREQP

[4] = biological target: Calcium/calmodulin-dependent protein kinase kinase 2 (Homo sapiens) (UniProt Q96RR4); assay: Inhibition of recombinant human N-terminal GST-tagged CAMKKbeta (1 to 541 residues) expressed in Escherichia coli assessed as remaining activity at 1 uM using DGEFLRTSCGSPNYAARRR as substrate incubated for 30 mins in presence of [gamma-33P]ATP by filter binding method relative to control
Calcium/calmodulin-dependent protein kinase kinase 2 (Homo sapiens), sequence (Q96RR4 2-588 limits assumed): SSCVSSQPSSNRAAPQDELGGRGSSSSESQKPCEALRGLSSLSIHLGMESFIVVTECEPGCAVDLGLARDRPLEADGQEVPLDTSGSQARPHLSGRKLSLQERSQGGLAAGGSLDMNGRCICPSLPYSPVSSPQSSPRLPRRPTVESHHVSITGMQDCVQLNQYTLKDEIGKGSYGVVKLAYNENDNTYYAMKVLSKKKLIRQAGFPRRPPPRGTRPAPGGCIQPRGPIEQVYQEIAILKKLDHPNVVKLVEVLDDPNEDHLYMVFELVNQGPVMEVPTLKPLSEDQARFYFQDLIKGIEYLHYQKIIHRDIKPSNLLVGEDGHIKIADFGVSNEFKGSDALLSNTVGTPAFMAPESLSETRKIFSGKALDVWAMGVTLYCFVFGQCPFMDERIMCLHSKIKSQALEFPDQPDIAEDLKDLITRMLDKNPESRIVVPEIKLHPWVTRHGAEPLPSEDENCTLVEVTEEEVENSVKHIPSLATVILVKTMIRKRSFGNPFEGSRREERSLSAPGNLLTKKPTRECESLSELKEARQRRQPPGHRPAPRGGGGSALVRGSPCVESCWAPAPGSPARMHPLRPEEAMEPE
In short: (§2)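 Robotic radiometric panel assay, 30 min at room temperature (21 °C), with 10 mM magnesium acetate. […] Compound at 1 or 10 µM. Residual activity expressed relative to compound-free control; triplicate average ± S.D.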

[5] = biological target: MAP/microtubule affinity-regulating kinase 3 (Homo sapiens) (UniProt P27448); assay: Inhibition of recombinant human N-terminal His6-tagged MARK3 (2 to 729 residues) expressed in baculovirus infected Sf21 cells assessed as remaining activity at 1 uM using CHKtide as substrate incubated for 30 mins in presence of [gamma-33P]ATP by filter binding method relative to control
MAP/microtubule affinity-regulating kinase 3 (Homo sapiens), sequence (P27448 whole entry, looked up, the tested form may be a part): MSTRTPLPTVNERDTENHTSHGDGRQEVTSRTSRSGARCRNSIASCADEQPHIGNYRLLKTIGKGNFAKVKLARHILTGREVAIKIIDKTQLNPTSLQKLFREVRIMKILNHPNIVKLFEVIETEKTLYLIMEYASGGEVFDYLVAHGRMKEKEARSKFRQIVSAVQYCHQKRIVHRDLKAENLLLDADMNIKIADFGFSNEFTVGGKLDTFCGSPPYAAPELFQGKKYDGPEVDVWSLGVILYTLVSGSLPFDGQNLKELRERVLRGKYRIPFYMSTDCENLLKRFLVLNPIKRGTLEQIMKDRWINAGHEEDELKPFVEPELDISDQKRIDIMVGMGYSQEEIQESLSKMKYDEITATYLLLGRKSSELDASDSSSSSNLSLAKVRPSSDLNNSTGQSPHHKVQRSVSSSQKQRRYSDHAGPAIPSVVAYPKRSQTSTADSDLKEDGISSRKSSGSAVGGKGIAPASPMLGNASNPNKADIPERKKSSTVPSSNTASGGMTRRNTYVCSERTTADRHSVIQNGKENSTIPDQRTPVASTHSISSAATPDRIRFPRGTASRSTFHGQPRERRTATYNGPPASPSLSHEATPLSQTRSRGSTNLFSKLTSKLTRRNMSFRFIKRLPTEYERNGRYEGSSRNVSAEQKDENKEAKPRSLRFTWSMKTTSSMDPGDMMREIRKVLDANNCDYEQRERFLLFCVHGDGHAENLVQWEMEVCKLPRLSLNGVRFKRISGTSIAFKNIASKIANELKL

[6] = biological target: Ribosomal protein S6 kinase alpha-5 (Homo sapiens) (UniProt O75582); assay: Inhibition of recombinant human His6-tagged MSK1 (2 to 802 residues) expressed in baculovirus infected Sf21 cells assessed as remaining activity at 1 uM using GRPRTSSFAEGKK as substrate incubated for 30 mins in presence of [gamma-33P]ATP by filter binding method relative to control; in short: as §2
Ribosomal protein S6 kinase alpha-5 (Homo sapiens), sequence (O75582 whole entry, looked up, the tested form may be a part): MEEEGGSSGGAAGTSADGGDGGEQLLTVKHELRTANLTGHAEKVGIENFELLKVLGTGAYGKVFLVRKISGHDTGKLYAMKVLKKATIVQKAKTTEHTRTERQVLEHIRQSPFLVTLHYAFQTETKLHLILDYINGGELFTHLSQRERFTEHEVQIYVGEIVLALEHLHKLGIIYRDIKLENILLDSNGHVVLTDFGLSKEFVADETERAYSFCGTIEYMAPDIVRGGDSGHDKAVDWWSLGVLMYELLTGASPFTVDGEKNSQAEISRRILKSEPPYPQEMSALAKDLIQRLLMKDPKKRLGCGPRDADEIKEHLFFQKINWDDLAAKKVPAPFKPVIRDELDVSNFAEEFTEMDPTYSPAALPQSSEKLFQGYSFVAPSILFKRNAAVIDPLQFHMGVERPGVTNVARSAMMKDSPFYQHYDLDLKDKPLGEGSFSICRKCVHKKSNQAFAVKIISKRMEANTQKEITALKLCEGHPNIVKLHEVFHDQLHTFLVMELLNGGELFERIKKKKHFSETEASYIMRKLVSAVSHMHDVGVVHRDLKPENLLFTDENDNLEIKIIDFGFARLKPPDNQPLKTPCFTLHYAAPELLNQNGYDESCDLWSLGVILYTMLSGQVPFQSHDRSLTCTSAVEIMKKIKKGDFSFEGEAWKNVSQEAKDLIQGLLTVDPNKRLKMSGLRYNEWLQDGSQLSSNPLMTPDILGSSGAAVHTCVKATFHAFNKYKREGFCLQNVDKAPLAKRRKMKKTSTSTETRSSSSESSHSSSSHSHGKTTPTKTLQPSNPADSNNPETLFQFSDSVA

[7] = biological target: Serine/threonine-protein kinase 3 (Homo sapiens) (UniProt Q13188); assay: Inhibition of recombinant human N-terminal GST-tagged MST2 (2 to 491 residues) expressed in baculovirus infected Sf21 cells assessed as remaining activity at 1 uM using MBP as substrate incubated for 30 mins in presence of [gamma-33P]ATP by filter binding method relative to control
Serine/threonine-protein kinase 3 (Homo sapiens), sequence (Q13188 whole entry, the tested form may be a part): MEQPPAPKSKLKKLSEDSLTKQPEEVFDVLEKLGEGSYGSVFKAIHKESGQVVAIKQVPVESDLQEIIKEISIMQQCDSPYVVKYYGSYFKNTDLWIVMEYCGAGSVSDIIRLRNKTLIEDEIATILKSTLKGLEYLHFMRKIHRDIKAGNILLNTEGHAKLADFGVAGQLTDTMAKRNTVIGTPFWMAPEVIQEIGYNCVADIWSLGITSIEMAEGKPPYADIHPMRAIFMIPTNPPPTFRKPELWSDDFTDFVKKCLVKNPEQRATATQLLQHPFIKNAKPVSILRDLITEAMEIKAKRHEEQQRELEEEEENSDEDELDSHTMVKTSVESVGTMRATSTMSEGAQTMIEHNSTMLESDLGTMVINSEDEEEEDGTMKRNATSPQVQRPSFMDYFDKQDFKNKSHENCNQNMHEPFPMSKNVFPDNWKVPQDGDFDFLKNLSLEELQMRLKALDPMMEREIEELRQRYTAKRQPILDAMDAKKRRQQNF
In short: (§3)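 Panel assays were run for 30 min at 21 °C, within the linear range for time and enzyme. […] Results are percent activity remaining relative to compound-free control, averaged from triplicate ± S.D.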

[8] = biological target: Serine/threonine-protein kinase PAK 5 (Homo sapiens) (UniProt Q9P286); assay: Inhibition of recombinant human N-terminal GST-tagged PAK5 (2 to 719 residues) expressed in Escherichia coli assessed as remaining activity at 10 uM using RRRLSFAEPG as substrate incubated for 30 mins in presence of [gamma-33P]ATP by filter binding method relative to control; in short: as §3
Serine/threonine-protein kinase PAK 5 (Homo sapiens), sequence (Q9P286 whole entry, looked up, the tested form may be a part): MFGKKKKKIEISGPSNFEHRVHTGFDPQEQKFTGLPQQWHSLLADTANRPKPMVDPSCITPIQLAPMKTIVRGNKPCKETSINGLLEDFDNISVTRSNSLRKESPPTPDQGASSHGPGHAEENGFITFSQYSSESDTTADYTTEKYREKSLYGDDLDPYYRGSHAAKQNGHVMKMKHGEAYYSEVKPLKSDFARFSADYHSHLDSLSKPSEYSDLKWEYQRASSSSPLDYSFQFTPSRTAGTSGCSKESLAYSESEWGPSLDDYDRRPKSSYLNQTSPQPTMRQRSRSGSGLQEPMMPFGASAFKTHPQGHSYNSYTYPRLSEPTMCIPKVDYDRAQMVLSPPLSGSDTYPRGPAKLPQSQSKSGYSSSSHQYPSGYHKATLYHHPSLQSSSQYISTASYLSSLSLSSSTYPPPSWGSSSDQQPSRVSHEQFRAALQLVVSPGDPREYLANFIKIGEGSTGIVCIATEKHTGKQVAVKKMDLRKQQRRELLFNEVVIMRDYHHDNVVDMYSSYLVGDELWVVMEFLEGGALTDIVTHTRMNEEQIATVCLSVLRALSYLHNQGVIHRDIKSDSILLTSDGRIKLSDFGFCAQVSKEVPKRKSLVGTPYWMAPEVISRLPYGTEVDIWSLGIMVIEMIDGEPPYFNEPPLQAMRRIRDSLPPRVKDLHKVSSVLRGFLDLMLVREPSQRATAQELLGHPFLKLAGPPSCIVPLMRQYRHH

[9] = biological target: cAMP-dependent protein kinase catalytic subunit alpha (Homo sapiens) (UniProt P17612); assay: Inhibition of recombinant human N-terminal GST-tagged PKAalpha (2 to 351 residues) expressed in Escherichia coli assessed as remaining activity at 10 uM using Kemptide as substrate incubated for 30 mins in presence of [gamma-33P]ATP by filter binding method relative to control; in short: as §3
[10] = biological target: Protein kinase C alpha type (Homo sapiens) (UniProt P17252); assay: Inhibition of recombinant human N-terminal His6-tagged PKCalpha (1 to 672 residues) expressed in baculovirus infected Sf21 cells assessed as remaining activity at 10 uM using Histone H1 as substrate incubated for 30 mins in presence of [gamma-33P]ATP by filter binding method relative to control
[11] = species: Homo sapiens; assay: Inhibition of choline kinase (unknown origin) assessed as remaining activity at 10 uM using choline as substrate incubated for 30 mins in presence of ATP by Kinase Glo assay relative to control
In short: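 Choline kinase assayed with 1 mM choline, 1 μM ATP in 25 mM glycine/NaOH pH 8.5, 67 mM KCl, 5 mM MgCl2, 1 mM DTT, 30 min at room temperature. Stopped with Kinase-Glo Plus, luminescence read after 10 min. Activity relative to control, triplicate.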

[12] = biological target: Mitogen-activated protein kinase; ERK1/ERK2 (Homo sapiens) (UniProt P27361+P28482); assay: Inhibition of ERK1/2 in serum starved/PMA-stimulated HEK293 cells assessed as reduction in RSK phosphorylation at S380 residues at 1 uM incubated for 30 mins by immunoblot analysis; assay type: cell-based
[13] = tested on: MEF; assay: Growth inhibition of mLST8 knockout MEF cells assessed reduction in cell viability at 3 uM incubated for 1 to 3 days by crystal violet staining based assay; assay type: toxicity; details: mouse, time 1-3 day
In short: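 MEFs seeded at 20000 cells per 1.91 cm2 well, grown overnight in 10% foetal bovine serum, then cultured 1, 2 or 3 days with 3 μM inhibitor, 100 nM rapamycin or DMSO. Medium changed every 24 h with freshly dissolved inhibitors. Cells fixed in 4% paraformaldehyde, stained with 0.1% Crystal Violet, dye extracted in 10% acetic acid, A590 read. Quadruplicate wells, expressed as % of DMSO control.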

[14] = biological target: T1, mTORC1 (Homo sapiens) (UniProt P42345+Q8N122+Q9BVC4); details: HEK293, dose 30.0 nM, time 30.0 min
[15] = biological target: T1, mTORC1 (Homo sapiens); details: HEK293, dose 30-1000 nM, time 30.0 min
[16] = biological target: T2, mTORC2 (Homo sapiens) (UniProt P42345+Q6R327+Q9BVC4+Q9BPZ7); details: HEK293, dose 30-1000 nM, time 30.0 min
[17] = biological target: T2, mTORC2 (Homo sapiens); details: HEK293, dose 30-1000 nM, time 30.0 min; remark: listed apart in the source
[18] = biological target: T2, mTORC2 (Homo sapiens); details: HEK293, dose 30-1000 nM, time 30.0 min; remark: listed apart in the source
[19] = biological target: T2, mTORC2 (Homo sapiens); details: HEK293, dose 30-1000 nM, time 30.0 min; remark: listed apart in the source
[20] = biological target: T1, mTORC1 (Homo sapiens); details: HEK293, dose 30-1000 nM, time 30.0 min; remark: listed apart in the source

## COc1ccc(-c2ccc3c(N4CCOCC4)nc(N4C[C@@H](C)O[C@@H](C)C4)nc3n2)cc1CO [Ku-0063794]
[1]
  Activity: 106%
[2]
  Activity: 107%
[3]
  Activity: 90%
[4]
  Activity: 108%
[5]
  Activity: 93%
[6]
  Activity: 101%
[7]
  Activity: 81%
[8]
  Activity: 81%
[9]
  Activity: 85%
[10]
  Activity: 86%
[11]
  Activity: 102%
[12]
  inhibition: inactive
[13]
  growth inhibition (GI): Toxic
[14]
  inhibition: Active
[15]
  inhibition: Dose-Dependent Effect
[16]
  inhibition: Dose-Dependent Effect
[17]
  inhibition: Dose-Dependent Effect
[18]
  inhibition: Active
[19]
  inhibition: Active
[20]
  inhibition: Dose-Dependent Effect
